ChEMBL document CHEMBL4699414, “Hit-to-lead optimization of novel benzimidazole phenylacetamides as broad spectrum trypanosomacides” (RSC Med Chem, 2020)
pIC50: −log10 of the molar value.

Tests used:
[1] = Cytotoxicity against human HEK293 cells assessed as reduction in cell viability measured after 48 hrs by resazurin assay; assay type: cell-based
Method in brief: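 HEK293 cells from ATCC; Alamar Blue viability read-out run per earlier method.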

Trypanosoma cruzi = test: Antitrypanosomal activity against Trypanosoma cruzi infected in rat H9c2 infected with trypomastigotes from parasite-infected monkey LLC-MK2 cells measured after 72 hrs by DRAQ5 DNA dye based microscopic imaging analysis; assay type: functional, organism-based; details: H9c2, 72 h
[2] = Cytotoxicity against rat H9c2 cells assessed as reduction in cell viability; assay type: cell-based
[3] = Cytotoxicity against human HepG2 cells assessed as reduction in cell viability measured after 48 hrs by CellTiter-Glo assay; assay type: cell-based
Method in brief: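 HepG2 human hepatoma cells from GSK Biological Reagents and Assay Development (Stevenage, UK); viability read-out per earlier method.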

[4] = Lipophilicity, logP of the compound; assay type: physicochemical; details: octanol/water
[5] = system: Trypanosoma brucei brucei; test: Antitrypanosomal activity against Trypanosoma brucei brucei Lister 427 assessed as parasite growth inhibition measured after 48 hrs by alamar blue assay; details: Lister 427, 48 h

Row | SMILES | CC50 at 48 h [1] | pIC50 (Trypanosoma cruzi) | CC50 [2] | CC50 at 48 h [3] | logP [4] | pIC50 [5]
1 | CCCn1c(NC(=O)Cc2ccccc2C)nc2ccccc21 | > 83 µM | 5.60 | > 50 µM | > 50 µM | 4.6 | 5.59
2 | O=C(Cn1ccnc1[N+](=O)[O-])NCc1ccccc1 [BENZNIDAZOLE] |  | 5.80 | 31.6 µM |  |  | 
3 | CCCn1c(NC(=O)Cc2ccc(OC)cc2)nc2ccccc21 | > 83 µM | 5.49 | > 50 µM | > 50 µM | 4 | 5.28
4 | CCCn1c(NC(=O)Cc2cccc(C)c2)nc2ccccc21 | 15 µM | 5.70 | > 50 µM | > 50 µM | 4.6 | 5.44
5 | CCCn1c(NC(=O)Cc2ccc(Cl)cc2)nc2cccc(C)c21 | > 83 µM | 5.89 | > 50 µM | > 50 µM | 5.2 | 5.03
6 | CCCn1c(NC(=O)c2ccccc2)nc2ccccc21 | > 83 µM | 5.30 | > 50 µM | 25 µM | 4.1 | 5.42
7 | CCCn1c(NC(=O)Cc2ccc(Cl)cc2)nc2cccc(Br)c21 | > 83 µM |  |  |  | 5.5 | 5.55
8 | CCCn1c(NC(=O)Cc2ccc(OC(F)(F)F)cc2)nc2ccccc21 | > 83 µM | 6.00 | 10 µM | > 50 µM | 5.6 | 5.49
9 | CCCn1c(NC(=O)Cc2ccccc2Br)nc2ccccc21 | > 83 µM | 5.80 | > 50 µM | 20 µM | 4.9 | 5.70
10 | CCCCC(=O)Nc1nc2ccccc2n1CCC | 2.6 µM | 4.89 | 25 µM | > 50 µM | 3.9 | 4.96
11 | CCCn1c(NC(=O)Cc2ccccc2F)nc2ccccc21 | > 83 µM | 5.49 | > 50 µM | > 50 µM | 4.3 | 5.44
12 | CCCCn1c(NC(=O)Cc2ccc(Cl)cc2)nc2ccccc21 | > 83 µM | 5.80 | 13 µM | > 50 µM | 5.2 | 5.36
13 | CCCn1c(NC(=O)Nc2ccc(Cl)cc2)nc2ccccc21 | 5.2 µM | 5.60 | > 50 µM | 40 µM | 4.8 | 5.27
14 | CCCn1c(NC(=O)Cc2ccc(Cl)cc2)nc2ccc(Cl)cc21 | > 83 µM | 6.30 | 6.3 µM | > 50 µM | 5.3 | 5.62
15 | CCCn1c(NC(=O)Cc2ccccc2)nc2ccccc21 | > 83 µM | 5.40 | > 50 µM | > 50 µM | 4.1 | 5.39
16 | CCCn1c(NC(=O)Cc2ccc(F)cc2)nc2ccccc21 | > 83 µM | 5.60 | > 50 µM | > 50 µM | 4.3 | 5.60
17 | CCCn1c(NC(=O)/C=C/c2ccccc2)nc2ccccc21 | > 83 µM | 5.89 | 20 µM | 40 µM | 4.6 | 5.68
18 | CCCCCCCCC(=O)Nc1nc2ccccc2n1CCC | > 83 µM | 5.60 | 20 µM | > 50 µM | 5.7 | 5.14

Row | SMILES | CC50 at 48 h [1] | pIC50 (Trypanosoma cruzi) | CC50 [2] | CC50 at 48 h [3] | logP [4] | pIC50 [5]
19 | CCCn1c(NC(=O)Cc2ccc(-c3ccccc3)cc2)nc2ccccc21 | > 83 µM | 6.00 | > 50 µM | > 50 µM | 5.8 | 5.47
20 | CCCn1c(NC(=O)Cc2ccc(Br)cc2)nc2ccccc21 | > 83 µM | 5.70 | > 50 µM | > 50 µM | 4.9 | 5.30
21 | N=C(N)c1ccc(/N=N/Nc2ccc(C(=N)N)cc2)cc1 [DIMINAZENE DIACETURATE] | 38.5 µM |  |  |  |  | 7.06
22 | CCCCCn1c(NC(=O)Cc2ccc(Cl)cc2)nc2ccccc21 | > 83 µM | 6.00 | > 50 µM | > 50 µM | 5.6 | 5.43
23 | CCCn1c(NC(=O)Cc2ccc(OC(C)=O)cc2)nc2ccccc21 | > 83 µM | 4.49 | > 50 µM | > 50 µM | 3.7 | 4.85
24 | Cn1c(NC(=O)Cc2ccc(Cl)cc2)nc2ccccc21 | > 83 µM | 5.49 | > 50 µM | > 50 µM | 3.8 | 5.42
25 | CCCn1c(NC(=O)Cc2cccc(F)c2)nc2ccccc21 | > 83 µM | 5.70 | > 50 µM | > 50 µM | 4.3 | 5.49
26 | CCCn1c(NC(=O)Cc2ccc(Cl)nc2)nc2ccccc21 | > 83 µM | 5.10 | > 50 µM | > 50 µM | 3.7 | < 4.08
27 | CCCn1c(NC(=O)Cc2cccc(Cl)c2)nc2ccccc21 | 15 µM | 5.80 | > 50 µM | > 50 µM | 4.7 | 5.44
28 | CCCn1c(NC(=O)Cc2ccc(O)cc2)nc2ccccc21 | > 83 µM | 4.40 | > 50 µM | > 50 µM | 3.8 | < 4.08
29 | CCCn1c(NC(=O)Cc2ccc(C(F)(F)F)cc2)nc2ccccc21 | > 83 µM | 6.00 | > 50 µM | > 50 µM | 5 | 5.35
30 | CCCn1c(NC(=O)CCCc2ccccc2)nc2ccccc21 | > 83 µM | 5.80 | 16 µM | > 50 µM | 5 | 5.62
31 | O=C(Cc1ccc(Cl)cc1)Nc1nc2ccccc2[nH]1 | > 83 µM | 4.30 | > 50 µM | > 50 µM | 3.6 | 
32 | CCCn1c(NC(=O)Cc2ccc(Cl)cc2)nc2cc(Br)ccc21 | > 83 µM | 6.10 | > 50 µM |  | 5.5 | 4.80
33 | N=C(N)c1ccc(OCCCCCOc2ccc(C(=N)N)cc2)cc1 [PENTAMIDINE] | 0.67 µM |  |  |  |  | 7.85
34 | CCCn1c(NC(=O)Cc2ccc(Cl)cc2)nc2ccc(C)cc21 | > 83 µM |  |  |  | 5.2 | 4.82
35 | COc1ccc(C[C@H](N)C(=O)N[C@H]2[C@@H](O)[C@H](n3cnc4c(N(C)C)ncnc43)O[C@@H]2CO)cc1 [PUROMYCIN] | 0.23 µM |  |  |  |  | 7.42
36 | CCCc1c(NC(=O)Cc2ccc(Cl)cc2)ncc2ccccc12 |  | 6.30 | 3.2 µM | 7.94 µM | 5.4 | 
